Shown are actives, neighbours in structure and some others; about 3.9% of the full set was active somewhere.
TAAR1 agonist: agonists of human TAAR1. Q96RJ0. CHO RD-HGA16 TAAR1, Fluo-8 calcium fluorescence; vehicle wells 0%, saturating PEA agonist 100%. activation, % at 3 µM. 0.99% of 360,000 active. AID 624467;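 active means activation above the mean activation of all test compounds in the run plus 3 SD, cut at about 38% in these data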
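Test system: RD-HGA16 (CHO) cells co-expressing Gα16 and hTAAR1 | Doses: Single dose, 3 µM | Schedule: 17-24 h seeding, 75 min 37 °C dye, 30 min RT | Evaluation: % activation from peak over basal fluorescence ratio, DMSO-to-PEA scaled | Technique: Kinetic Fluo-8 calcium fluorescence | Benchmarks: Low control DMSO, high control PEA (EC100)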
TAAR1 antag: human TAAR1 antagonism. Q96RJ0. CHO RD-HGA16 TAAR1, Fluo-8 calcium fluorescence, antagonist. inhibition, % at 3 µM. 1.5% of 360,000 active. AID 624466;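 active means inhibition above a per-plate cutoff, the mean inhibition of test compounds on that plate plus 3 SD, cut at about 49% in these data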;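 further: 0% = DMSO plus EC80 beta-PEA response and 100% = DMSO alone without agonist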
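Test system: CHO RD-HGA16 cells bearing hTAAR1 | Reagent: β-PEA, EC80 | Compound dosing: 3 µM, single point | Schedule: Dye loading 75 min at 37 °C, then 30 min room temperature | Signal: Calcium fluorescence with Fluo-8 | Evaluation: Percent inhibition of PEA-evoked calcium signal, max/basal emission ratio | Control set: DMSO-only wells and EC80 β-PEA-stimulated wells | Repeats: Singlicate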
M1 PAM: human CHRM1 positive allosteric modulation. P11229. CHO-K1 hM1, Fluo-8 calcium fluorescence, ACh EC20; 0% = ACh EC20, 100% = maximal ACh. activation, % at 3 µM. 0.088% of 360,000 active. AID 588819; in the data active means activation above about 19%, passing the limit was not always enough
CHRM1 agonist: agonists of human M1 muscarinic receptor; P11229; CHO-K1 hM1, Fluo-8 calcium fluorescence, agonist mode; 0% DMSO, 100% acetylcholine EC100; activation, % at 3 µM; 0.33% of 360,000 active; AID 588814;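 active means activation above the run's mean compound activation plus 3 SD, cut at about 16% in these data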;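 further: peak over basal fluorescence ratio within a 140 s kinetic read after compound addition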
m5-HT2A agonist: mouse HTR2A agonism via beta-arrestin recruitment; P35363; CHO-K1 mHTR2A beta-arrestin complementation, luminescence; percent of 30 µM serotonin response; activation, % at 7.6 µM; 0.66% of 360,000 active;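 active means activation above a run cutoff, the mean activation of all tested compounds plus 3 SD, cut at about 14% in these data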;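 further: 0% = plate median of compound wells and 100% = 30 µM serotonin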
Target sequence (P35363 whole entry, looked up): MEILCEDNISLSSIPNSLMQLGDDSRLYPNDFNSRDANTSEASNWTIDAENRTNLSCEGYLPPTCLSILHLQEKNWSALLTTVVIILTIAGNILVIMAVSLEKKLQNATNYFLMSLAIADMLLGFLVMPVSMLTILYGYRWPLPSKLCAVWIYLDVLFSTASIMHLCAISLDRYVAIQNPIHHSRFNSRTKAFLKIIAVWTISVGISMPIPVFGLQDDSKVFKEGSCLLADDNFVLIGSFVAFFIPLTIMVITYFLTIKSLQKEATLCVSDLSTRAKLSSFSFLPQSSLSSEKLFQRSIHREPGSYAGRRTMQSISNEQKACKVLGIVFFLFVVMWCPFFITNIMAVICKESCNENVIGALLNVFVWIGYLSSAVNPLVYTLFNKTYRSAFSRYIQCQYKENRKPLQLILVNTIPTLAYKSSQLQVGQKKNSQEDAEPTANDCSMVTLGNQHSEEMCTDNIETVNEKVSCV
M1 antag: blocks human M1 muscarinic receptor. P11229. CHO-K1 hM1, Fluo-8 calcium fluorescence, ACh EC80 antagonist. inhibition, % at 3 µM. 1.3% of 360,000 active;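 active means percent inhibition above its own plate's cutoff, namely the mean of that plate's compound wells plus 3 SD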;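 further: peak over basal fluorescence ratio during 140 s after agonist addition; 0% = ACh EC80 plus DMSO and 100% = DMSO alone without agonist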
* marks the source's active call; other numbers are inactive results; . = no result shown.

SMILES | TAAR1 agonist | TAAR1 antag | M1 PAM | CHRM1 agonist | m5-HT2A agonist | M1 antag
CCOC(=O)C1CCN(c2cc(=O)n(-c3ccc(OC)cc3)c(=O)[nH]2)CC1 | 0 | 7 | 5 | -1 | -8 | -7
CC/C(CC(C)(C)c1ccccc1)=N\O | 2 | -27 | 7 | -3 | -2 | -4
CC(C)Cc1ccc(-c2cc3nc(NCCc4ccc(S(N)(=O)=O)cc4)ccn3n2)cc1 | 23 | 67* | 1 | 4 | -12 | 8
Cc1cccc2c(N=O)c(O)n(CCc3ccccc3)c12 | 1 | -21 | -6 | 2 | 10 | 22
O=C(CSc1ccc(S(=O)(=O)N2CCOCC2)cn1)Nc1ccc(F)c(F)c1 | 15 | 14 | -14 | 0 | 5 | 39*
NNC(=O)CCN1CCN(C(c2ccccc2)c2ccccc2)CC1 | 0 | 13 | -16 | -7 | -6 | 61*
CCOC(=O)N1CCN(C(=O)CN2C(=O)COc3ccc(S(=O)(=O)N4CCOCC4)cc32)CC1 | 1 | -10 | 0 | -5 | 6 | -4
O=C(CCN1C(=O)c2cccc([N+](=O)[O-])c2C1=O)Nc1nccs1 | 0 | -22 | -1 | -5 | -1 | 5
CCOC(=O)C1CCCN(c2cc(=O)n(C3CCCCC3)c(=O)[nH]2)C1 (stereo not drawn) | 1 | -12 | 1 | 31* | 3 | 6
O=C(/C=C/c1ccc(Cl)cc1Cl)NCCSCc1ccccc1 | 4 | 2 | 3 | -6 | -6 | -7
COc1ccc(NC(=O)C2CCCN(C(=O)Nc3ccc(OC)cc3)C2)cc1 (stereo not drawn) | 0 | -11 | 0 | -5 | 1 | -3
Cc1nnsc1C(=O)NC1CCCc2c1cnn2-c1ccccc1F (stereo not drawn) | 3 | 3 | 1 | 2 | 4 | 6
COc1ccccc1C(=O)Nc1nc2ccccc2s1 | 2 | -23 | -17 | -6 | 3 | 31*
CCN(CC(=O)Nc1ccc(NC(C)=O)cc1)C(=O)c1c(C)nn(-c2ccc(F)cc2)c1Cl | 15 | 54* | -12 | -3 | 0 | 30
Cc1ccc(SC[C@H](Cc2ccccc2)N2CCN(CC(C)C)CCC2=O)cc1 | 11 | 36 | -11 | -11 | -3 | 4
O=C(NCc1ccccn1)c1cc(-c2ccc(-c3ccccc3)cc2)nc2ccccc12 | 7 | 51* | -1 | -5 | 3 | 11
O=C(O)c1ccccc1C(=O)NCc1cccnc1 | 5 | -1 | -5 | -3 | 3 | 6
O=C(c1cc(COc2cccc(C(F)(F)F)c2)on1)N1CCC(Oc2cccnc2)CC1 | 6 | 33 | -14 | 2 | 0 | 37*
CCOC(=O)[C@H]1[C@H]2COc3ccc(Br)cc3[C@@H]2N2C(=O)CN(Cc3ccco3)C(=O)[C@@]12C | 11 | -1 | 0 | 0 | 4 | 2
CCc1cc(C(=O)NCC(c2ccco2)N2CCCCC2)sc1C (stereo not drawn) | -2 | -9 | -19 | -9 | -13 | 29*
CCOC(=O)N1CCN(CCC(=O)c2ccc(Br)cc2)CC1 | 15 | 4 | -5 | 4 | 6 | 14
CC(=O)c1ccc(OCC(=O)Nc2cccc(S(=O)(=O)N3CCCC3)c2)cc1 | 7 | 24 | -11 | -1 | -6 | 31*
Cc1ccccc1-n1nnnc1SCC(=O)Nc1ccc(N2CCN(C)CC2)cc1 | 25 | 11 | -17 | -14 | -4 | 7
COc1ccc(S(=O)(=O)N2CCOCC2)cc1N=Nc1sc(N)nc1-c1ccccc1 | 12 | 54* | -8 | -11 | 3 | 13
CCCOC(=O)c1ccc(OCC(O)Cn2c(C)nc3ccccc32)cc1 (stereo not drawn) | 6 | 54* | -19 | 3 | 5 | 40*
SMILES | TAAR1 agonist | TAAR1 antag | M1 PAM | CHRM1 agonist | m5-HT2A agonist | M1 antag
CCC1CN(C(=O)N2CCC(C(=O)NCc3ccc(C)o3)CC2)c2cc(C)ccc2O1 (stereo not drawn) | 12 | 37 | -7 | -4 | -5 | -3
COc1ccc(C(=O)Nc2ccc(NC(=O)Cc3ccccc3)cn2)cc1 | 23 | -4 | 12 | 0 | 2 | -23
CCN=C1SC(C(=O)Nc2cc(Cl)cc(Cl)c2)CC(=O)N1CC (stereo not drawn) | 5 | 20 | 6 | -4 | -1 | -10
CCN(CC)c1ccc(/C=N/NC(=O)Nc2ccccc2)cc1 | 17 | 14 | 5 | -3 | 5 | -8
CC1CCCCC1NC(=O)CSc1nnc(COc2ccc(Cl)cc2)o1 (stereo not drawn) | -3 | 1 | 1 | -2 | -2 | 1
COc1ccc(N2CCN(C3CC(=O)N(Cc4ccccc4)C3=O)CC2)cc1 (stereo not drawn) | 1 | -34 | 14 | -2 | -1 | -18
CCCCNc1ccc(C(F)(F)F)cc1S(=O)(=O)NCCc1ccc(F)cc1 | 0 | 50* | -12 | -7 | -10 | 14
CN(C)C(CNC(=O)c1ccc(Cl)c(S(=O)(=O)N2CCCCCC2)c1)c1ccccc1 (stereo not drawn) | 25 | -19 | -20 | -4 | -11 | 52*
CN(C)CC/C=C1\c2ccccc2Sc2ccc(Cl)cc21 | 11 | 36 | -27 | -7 | 1 | 100*
CN(C)CC(O)COC(c1ccccc1)c1ccccc1 (stereo not drawn) | 3 | 3 | -34 | -10 | 0 | 39*
CC(=O)OCCn1c2nc(=O)[nH]c(=O)c-2nc2cc(C)c(C)cc21 | 138* | 67* | -27 | 202* | 5 | 38*
CC1CCCN(CCOCCOc2ccc(Cl)cc2Br)C1 (stereo not drawn) | 12 | 1 | -23 | -7 | -8 | 66*
Cc1cc(Nc2cc(Cl)cc(Cl)c2)cc(=O)n1-c1cc(Cl)cc(Cl)c1 | 1 | -13 | . | . | . | .
CCc1ccc([C@@H]2CC=C(C(=O)O)[C@H](c3ccc(Cl)cc3)N2S(=O)(=O)c2ccc(C)cc2)cc1 | 9 | 52* | 3 | -9 | -3 | -5
Cc1cc(C)n(-c2ccccc2C#N)n1 | 1 | -11 | -1 | 4 | 5 | 4
Cc1cc(F)ccc1S(=O)(=O)N1CCCOC1CNC(=O)C(=O)NCc1ccncc1 (stereo not drawn) | 0 | -17 | -5 | -4 | 1 | -3
COC(=O)c1ccc(/C=N/NC(=O)c2ccccc2Cl)cc1 | 1 | 14 | 3 | -2 | 6 | 5
O=C(NCCc1ccccc1F)c1cccc2cccnc12 | 66* | 17 | -6 | -9 | -4 | 7
